The species named for data set [1] is Homo sapiens. Description: AUC in HIV-infected human assessed as Lamivudine triphosphate level in PBMC at 300 mg QD for 7 days in presence of zidovudine. It is filed as ADME, organism-based. Particulars: in vivo, 168 h. A digest of the protocol:
(§1)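 Adolescents on Combivir QD (two tablets) gave a predose morning sample, then bloods at 2, 4, 6, 12 and 24 h. PBMC were lysed in 70% methanol (15 mM Tris pH 7.0) and anion-exchange cartridges separated MP/DP/TP by KCl step elution. Fractions were dephosphorylated with acid phosphatase, then ZDV or 3TC was measured by RIA (LOQ 0.15 ng/ml). Noncompartmental parameters; AUC by trapezoidal method; undetectables set to half LLOQ.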

The species entered for data set [2] is Homo sapiens. Description: AUC in HIV-infected human assessed as Lamivudine monophosphate level in PBMC at 300 mg QD for 7 days in presence of zidovudine. In kind it is ADME, organism-based. Particulars: in vivo, 168 h. Put shortly:
as §1

The test system of data set [3] is Homo sapiens. Description: Drug metabolism in HIV-infected human PBMC assessed as lamivudine monophosphate level at 300 mg administered in two courses, first BID for 7 to 14 days followed by QD for 7 days and second course the subjects were switched to the other regimen measured per 10^6 cells in presence of lamivudine.
The species entered for data set [4] is Homo sapiens. Briefly: Cmax in HIV-infected human assessed as Lamivudine diphosphate level in PBMC at 300 mg QD for 7 days measured per 10^6 cells in presence of zidovudine. Further details: dose 300 mg. The settings on record: 168 h. It is filed as ADME, organism-based. A digest of the protocol: as §1
Data set [5] relates to Homo sapiens. Description: Drug metabolism in HIV-infected human PBMC assessed as lamivudine diphosphate level at 300 mg administered in two courses, first QD for 7 days followed by BID for 7 to 14 days and second course the subjects were switched to the other regimen measured per 10^6 cells in presence of lamivudine.
The species named for data set [6] is Homo sapiens. Description: Cmax in HIV-infected human assessed as Lamivudine triphosphate level in PBMC at 300 mg QD for 7 days measured per 10^6 cells in presence of zidovudine. It is filed as ADME, organism-based. Further details: dose 300 mg. The settings on record: 168 h. A digest of the protocol:
as §1

Data set [7] is filed under the species Homo sapiens. Briefly: Tmax in HIV-infected human assessed as Lamivudine monophosphate level in PBMC at 300 mg QD for 7 days in presence of zidovudine. It is filed as ADME, organism-based. The settings on record: in vivo, 168 h. Put shortly:
as §1

The subject of data set [8] is Homo sapiens. Briefly: Drug metabolism in HIV-infected human PBMC assessed as lamivudine parent-drug level at 300 mg administered in two courses, first BID for 7 to 14 days followed by QD for 7 days and second course the subjects were switched to the other regimen measured per 10^6 cells in presence of zidovudine.
The species named for data set [9] is Homo sapiens. Briefly: AUC in HIV-infected human assessed as Lamivudine diphosphate level in PBMC at 300 mg QD for 7 days in presence of zidovudine. It is filed as ADME, organism-based. The settings on record: in vivo, 168 h. Put shortly:
as §1

The species named for data set [10] is Homo sapiens. Briefly: Tmax in HIV-infected human assessed as Lamivudine triphosphate level in PBMC at 300 mg QD for 7 days in presence of zidovudine. Particulars: in vivo, 168 h. In kind it is ADME, organism-based. A digest of the protocol: as §1
For data set [11], the species on record is Homo sapiens. Briefly: Tmax in HIV-infected human assessed as Lamivudine diphosphate level in PBMC at 300 mg QD for 7 days in presence of zidovudine. It is filed as ADME, organism-based. Particulars: in vivo, 168 h. Put shortly:
as §1

For data set [12], the species on record is Homo sapiens. Description: Cmax in HIV-infected human assessed as Lamivudine monophosphate level in PBMC at 300 mg QD for 7 days measured per 10^6 cells in presence of zidovudine. Further details: dose 300 mg. It is filed as ADME, organism-based. The settings on record: 168 h. Put shortly:
as §1

The test system of data set [13] is Homo sapiens. Briefly: Drug metabolism in HIV-infected human PBMC assessed as lamivudine parent-drug level at 300 mg administered in two courses, first QD for 7 days followed by BID for 7 to 14 days and second course the subjects were switched to the other regimen measured per 10^6 cells in presence of zidovudine.
The test system of data set [14] is Homo sapiens. Briefly: Drug metabolism in HIV-infected human PBMC assessed as lamivudine monophosphate level at 300 mg administered in two courses, first QD for 7 days followed by BID for 7 to 14 days and second course the subjects were switched to the other regimen measured per 10^6 cells in presence of lamivudine.
Data set [15] can be described thus: Half life in HIV-infected human plasma at 1500 mg. In kind it is ADME, cell-free.
The test system of data set [16] is Homo sapiens. Briefly: Drug metabolism in HIV-infected human PBMC assessed as zidovudine parent-drug level at 600 mg administered in two courses, first QD for 7 days followed by BID for 7 to 14 days and second course the subjects were switched to the other regimen measured per 10^6 cells in presence of Lamivudine. In kind it is ADME, organism-based. A digest of the protocol:
(§2)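 Randomized crossover of Combivir: 600 mg ZDV/300 mg 3TC QD versus 300 mg/150 mg BID, in either order. Predose morning PBMC samples were taken on each regimen. Metabolites were separated on QMA cartridges, acid-phosphatase dephosphorylated, C-18 cleaned and quantified by RIA, reported per 10⁶ cells. Values below LLOQ were imputed as half LLOQ. Regimens were compared by Wilcoxon rank-sum; BID/QD ratios as medians with 95% CI.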

The species named for data set [17] is Homo sapiens. Description: Tmax in HIV-infected human assessed as zidovudine monophosphate level in PBMC at 600 mg QD for 7 days in presence of Lamivudine. Particulars: in vivo, 168 h. It is filed as ADME, organism-based. A digest of the protocol: as §1
Data set [18] relates to Homo sapiens. Description: Drug metabolism in HIV-infected human PBMC assessed as zidovudine parent-drug level at 600 mg administered in two courses, first BID for 7 to 14 days followed by QD for 7 days and second course the subjects were switched to the other regimen measured per 10^6 cells in presence of Lamivudine. In kind it is ADME, organism-based. Put shortly: as §2

Data set [19] relates to Homo sapiens. Description: Drug metabolism in HIV-infected human PBMC assessed as zidovudine diphosphate level at 600 mg administered in two courses, first BID for 7 to 14 days followed by QD for 7 days and second course the subjects were switched to the other regimen measured per 10^6 cells in presence of Lamivudine. In kind it is ADME, organism-based. A digest of the protocol: as §2

Data set [20] is described as follows: Half life in HIV-infected human at 600 mg, po qd. The settings on record: in vivo.
The species entered for data set [21] is Homo sapiens. Description: Tmax in HIV-infected human assessed as zidovudine triphosphate level in PBMC at 600 mg QD for 7 days in presence of Lamivudine. In kind it is ADME, organism-based. The settings on record: in vivo, 168 h. Put shortly:
as §1

Data set [22] is filed under the species Homo sapiens. Briefly: Cmax in HIV-infected human assessed as zidovudine triphosphate level in PBMC at 600 mg QD for 7 days measured per 10^6 cells in presence of Lamivudine. Further details: dose 600 mg. It is filed as ADME, organism-based. The settings on record: 168 h. A digest of the protocol:
as §1

The species entered for data set [23] is Homo sapiens. Briefly: AUC in HIV-infected human assessed as zidovudine monophosphate level in PBMC at 600 mg QD for 7 days in presence of Lamivudine. The settings on record: in vivo, 168 h. It is filed as ADME, organism-based. Put shortly:
as §1

For data set [24], the system named is Homo sapiens. Briefly: Drug metabolism in HIV-infected human PBMC assessed as zidovudine diphosphate level at 600 mg administered in two courses, first QD for 7 days followed by BID for 7 to 14 days and second course the subjects were switched to the other regimen measured per 10^6 cells in presence of Lamivudine. It is filed as ADME, organism-based. A digest of the protocol: as §2

Data set [25] has as its system Homo sapiens. Description: Drug metabolism in HIV-infected human PBMC assessed as zidovudine triphosphate level at 600 mg administered in two courses, first BID for 7 to 14 days followed by QD for 7 days and second course the subjects were switched to the other regimen measured per 10^6 cells in presence of Lamivudine. In kind it is ADME, organism-based. A digest of the protocol:
as §2

The species entered for data set [26] is Homo sapiens. Description: AUC in HIV-infected human assessed as zidovudine diphosphate level in PBMC at 600 mg QD for 7 days in presence of Lamivudine. In kind it is ADME, organism-based. The settings on record: in vivo, 168 h. Put shortly: as §1
The species named for data set [27] is Homo sapiens. Description: Cmax in HIV-infected human assessed as zidovudine diphosphate level in PBMC at 600 mg QD for 7 days measured per 10^6 cells in presence of Lamivudine. It is filed as ADME, organism-based. Further details: dose 600 mg. The settings on record: 168 h. Put shortly: as §1
Data set [28] is filed under the species Homo sapiens. Description: Tmax in HIV-infected human assessed as zidovudine diphosphate level in PBMC at 600 mg QD for 7 days in presence of Lamivudine. In kind it is ADME, organism-based. Particulars: in vivo, 168 h. Put shortly:
as §1

The species named for data set [29] is Homo sapiens. Briefly: Cmax in HIV-infected human assessed as zidovudine monophosphate level in PBMC at 600 mg QD for 7 days measured per 10^6 cells in presence of Lamivudine. In kind it is ADME, organism-based. Further details: dose 600 mg. Particulars: 168 h. Put shortly: as §1
Data set [30] is filed under the species Homo sapiens. Description: AUC in HIV-infected human assessed as zidovudine triphosphate level in PBMC at 600 mg QD for 7 days in presence of Lamivudine. In kind it is ADME, organism-based. The settings on record: in vivo, 168 h. Put shortly:
as §1

Data set [31] relates to Homo sapiens. Briefly: Drug metabolism in HIV-infected human PBMC assessed as zidovudine monophosphate level at 600 mg administered in two courses, first QD for 7 days followed by BID for 7 to 14 days and second course the subjects were switched to the other regimen measured per 10^6 cells in presence of Lamivudine. It is filed as ADME, organism-based. Put shortly:
as §2

The test system of data set [32] is Homo sapiens. Briefly: Drug metabolism in HIV-infected human PBMC assessed as zidovudine monophosphate level at 600 mg administered in two courses, first BID for 7 to 14 days followed by QD for 7 days and second course the subjects were switched to the other regimen measured per 10^6 cells in presence of Lamivudine. It is filed as ADME, organism-based. Put shortly:
as §2

Data set [33] in a line: Half life in HIV-infected human at 300 mg, po bid. Particulars: in vivo.
In data set [34] the test system is Homo sapiens. Description: Drug metabolism in HIV-infected human PBMC assessed as zidovudine triphosphate level at 600 mg administered in two courses, first QD for 7 days followed by BID for 7 to 14 days and second course the subjects were switched to the other regimen measured per 10^6 cells in presence of Lamivudine. It is filed as ADME, organism-based. Put shortly:
as §2

2 molecules from ChEMBL document CHEMBL1153837, “Intracellular pharmacokinetics of once versus twice daily zidovudine and lamivudine in adolescents” (Antimicrob Agents Chemother, 2007) can be followed below.

With `Nc1ccn([C@@H]2CS[C@H](CO)O2)c(=O)n1` [LAMIVUDINE], the AUC in data set [1] came to 65.19 pmol; in [2], 10.42 pmol; in data set [9], 70.01 pmol. Moreover, the values for the lamivudine monophosphate uptake in data set [3] and in data set [14] were 396 pmol and 282 pmol, respectively. In addition, the figures for the Cmax in data set [4], in data set [6] and in data set [12] were 4424 fmol, 4840 fmol and 760 fmol, respectively. For the same molecule, in data set [5], the lamivudine diphosphate uptake is given as 1934 pmol. Further, the figures for the Tmax in data set [7], in data set [10] and in data set [11] were 6.3 h, 6.67 h and 6.37 h, respectively. The lamivudine parent-drug uptake is recorded as 437 pmol in data set [8] and 302 pmol in data set [13].

With `Cc1cn([C@H]2C[C@H](N=[N+]=[N-])[C@@H](CO)O2)c(=O)[nH]c1=O` [ZIDOVUDINE], the half-life is 1 h in data set [15], 6.3 h in [20] and 5.48 h in data set [33]. In addition, the Drug uptake in data set [16] stood at 23.5 fmol; in [18], 23.5 fmol; in [19], 12.2 fmol; in [24], 11.5 fmol; in data set [25] it was 15.4 fmol; in data set [31] it was 76.2 fmol. Also, the values for the Drug uptake in data set [32] and in [34] were 75.3 fmol and 9.3 fmol, respectively. The values for the Tmax in data set [17], in data set [21] and in data set [28] were 2.44 h, 4.74 h and 3.48 h, respectively. For the same molecule, the Cmax is 43.9 fmol in [22], 62.47 fmol in data set [27] and 2997.65 fmol in data set [29]. Further, the values for the AUC in [23], in data set [26] and in data set [30] were 11883 fmol, 627 fmol and 502 fmol, respectively.

As usually defined, the Tmax is the time at which the peak concentration occurs. A word on the half-life: it is the time needed for the level to fall by half in the phase considered. Read a low half-life as fast loss.
